Test results taken from ChEMBL document CHEMBL3259629, “Discovery and optimization of piperidyl-1,2,3-triazole ureas as potent, selective, and in vivo-active inhibitors of α/β-hydrolase domain containing 6 (ABHD6)” (J Med Chem, 2013).

Tests used:
[1] = biological target: T1, Neutral cholesterol ester hydrolase 1 (Mus musculus) (UniProt Q8BLF1); settings: Neuro2a, 3 nM
T1 sequence (whole entry): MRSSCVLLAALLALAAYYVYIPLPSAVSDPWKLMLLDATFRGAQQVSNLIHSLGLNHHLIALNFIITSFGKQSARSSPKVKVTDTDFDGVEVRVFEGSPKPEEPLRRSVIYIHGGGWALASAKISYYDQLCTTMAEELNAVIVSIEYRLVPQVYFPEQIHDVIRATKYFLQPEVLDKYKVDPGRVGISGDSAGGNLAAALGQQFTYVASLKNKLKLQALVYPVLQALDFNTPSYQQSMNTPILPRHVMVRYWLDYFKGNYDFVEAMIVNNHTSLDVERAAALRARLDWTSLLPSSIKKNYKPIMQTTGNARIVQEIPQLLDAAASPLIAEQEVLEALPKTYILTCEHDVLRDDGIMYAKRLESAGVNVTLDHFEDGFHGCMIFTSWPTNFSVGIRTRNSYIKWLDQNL

[2] = biological target: T2, Acetylcholinesterase (Mus musculus) (UniProt P21836); settings: Neuro2a, 3 nM
T2 sequence (whole entry): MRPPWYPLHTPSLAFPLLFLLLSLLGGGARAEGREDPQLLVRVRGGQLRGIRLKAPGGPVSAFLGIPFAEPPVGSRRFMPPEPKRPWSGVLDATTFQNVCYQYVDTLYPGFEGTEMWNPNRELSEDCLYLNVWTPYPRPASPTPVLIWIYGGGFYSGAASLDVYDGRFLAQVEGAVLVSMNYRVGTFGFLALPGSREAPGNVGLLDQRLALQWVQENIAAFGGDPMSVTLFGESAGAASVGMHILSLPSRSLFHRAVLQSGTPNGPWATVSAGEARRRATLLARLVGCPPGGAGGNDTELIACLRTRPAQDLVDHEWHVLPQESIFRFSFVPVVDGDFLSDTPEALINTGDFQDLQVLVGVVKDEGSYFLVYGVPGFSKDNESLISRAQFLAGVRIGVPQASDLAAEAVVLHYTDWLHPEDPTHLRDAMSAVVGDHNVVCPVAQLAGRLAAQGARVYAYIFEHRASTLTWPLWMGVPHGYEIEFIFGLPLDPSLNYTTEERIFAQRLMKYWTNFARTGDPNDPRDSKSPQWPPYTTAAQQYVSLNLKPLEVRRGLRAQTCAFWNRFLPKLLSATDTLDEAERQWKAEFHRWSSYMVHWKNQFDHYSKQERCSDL

[3] = biological target: T3, Lon protease homolog, mitochondrial (Mus musculus) (UniProt Q8CGK3); settings: Neuro2a, 3 nM
T3 sequence (whole entry): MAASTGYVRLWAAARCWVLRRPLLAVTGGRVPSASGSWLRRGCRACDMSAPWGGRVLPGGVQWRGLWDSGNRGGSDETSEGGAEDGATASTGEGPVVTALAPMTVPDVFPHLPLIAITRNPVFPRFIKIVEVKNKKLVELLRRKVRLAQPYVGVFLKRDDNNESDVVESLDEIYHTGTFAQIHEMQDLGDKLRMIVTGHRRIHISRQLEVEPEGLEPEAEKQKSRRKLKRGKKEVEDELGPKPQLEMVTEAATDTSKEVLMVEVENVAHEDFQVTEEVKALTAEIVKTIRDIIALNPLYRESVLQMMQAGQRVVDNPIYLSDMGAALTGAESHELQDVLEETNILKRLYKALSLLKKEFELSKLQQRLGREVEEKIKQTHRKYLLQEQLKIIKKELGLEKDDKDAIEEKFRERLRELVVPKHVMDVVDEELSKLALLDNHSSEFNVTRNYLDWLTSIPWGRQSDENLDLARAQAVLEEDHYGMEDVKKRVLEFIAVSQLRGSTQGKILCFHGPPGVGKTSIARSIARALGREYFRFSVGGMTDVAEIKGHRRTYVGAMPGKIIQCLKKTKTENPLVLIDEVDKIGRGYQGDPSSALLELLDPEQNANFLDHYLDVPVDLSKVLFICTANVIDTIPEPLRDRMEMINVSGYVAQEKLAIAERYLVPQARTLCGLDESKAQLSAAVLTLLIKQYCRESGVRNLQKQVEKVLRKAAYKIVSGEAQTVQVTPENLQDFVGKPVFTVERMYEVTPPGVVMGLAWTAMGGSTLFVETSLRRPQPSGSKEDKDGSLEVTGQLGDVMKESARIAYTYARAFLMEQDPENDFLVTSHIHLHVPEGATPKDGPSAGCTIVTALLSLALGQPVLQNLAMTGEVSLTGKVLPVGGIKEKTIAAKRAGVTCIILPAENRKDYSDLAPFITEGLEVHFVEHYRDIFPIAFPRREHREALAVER

[4] = biological target: T4, Diacylglycerol lipase-beta (Mus musculus) (UniProt Q91WC9); assay: Inhibition of FP-rhodamine-labelled recombinant mouse DAGLbeta expressed in HEK293T cells at 1 uM preincubated for 30 mins followed by FP-rhodamine labelling measured after 30 mins by gel-based competitive ABPP assay; assay type: cell-based; settings: HEK-293T
T4 sequence (whole entry): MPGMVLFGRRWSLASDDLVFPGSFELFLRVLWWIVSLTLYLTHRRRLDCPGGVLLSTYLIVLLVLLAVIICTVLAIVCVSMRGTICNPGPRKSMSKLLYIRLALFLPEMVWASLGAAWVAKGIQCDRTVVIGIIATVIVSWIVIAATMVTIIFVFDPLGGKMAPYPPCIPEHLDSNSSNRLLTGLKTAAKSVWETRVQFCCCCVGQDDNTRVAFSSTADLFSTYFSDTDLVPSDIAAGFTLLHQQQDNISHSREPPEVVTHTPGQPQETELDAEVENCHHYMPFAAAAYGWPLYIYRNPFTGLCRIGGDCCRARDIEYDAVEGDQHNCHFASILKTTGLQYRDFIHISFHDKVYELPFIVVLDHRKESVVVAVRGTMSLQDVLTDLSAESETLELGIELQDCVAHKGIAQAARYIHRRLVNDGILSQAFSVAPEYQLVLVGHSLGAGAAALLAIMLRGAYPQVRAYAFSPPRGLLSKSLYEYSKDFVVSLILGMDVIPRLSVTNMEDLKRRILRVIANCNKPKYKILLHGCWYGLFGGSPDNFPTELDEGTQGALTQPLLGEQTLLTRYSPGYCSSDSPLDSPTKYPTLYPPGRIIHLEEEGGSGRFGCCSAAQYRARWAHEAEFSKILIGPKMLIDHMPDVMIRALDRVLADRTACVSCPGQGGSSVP
Outline: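 Mouse DAGLβ transiently overexpressed in HEK293T. Lysate diluted to 0.3 mg/mL in 50 mM HEPES pH 7.2, 100 mM NaCl, 5 mM CaCl₂, 0.1% Triton X-100, 10% DMSO. Compound preincubated 30 min at 37 °C, then 1 μM probe for 30 min at 37 °C, SDS-PAGE and in-gel fluorescence.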

For `O=C(c1cccc(-c2ccc(-c3cn(C(=O)N4CCCCC4c4ccccc4)nn3)cc2)c1)N1CCCCC1` (racemic), the inhibition [1] was < 50%, the inhibition [2] was < 50% and the inhibition [3] was < 50%. The inhibition [4] was 0%.
In the case of `O=C(N1CCCCC1c1ccccc1)n1cc(-c2ccc(-c3cccc(CO)c3)cc2)nn1` (racemic), the inhibition [1] is reported as < 50%, the inhibition [2] is reported as < 50% and the inhibition [3] is reported as < 50%. The inhibition [4] was 0%.
For `O=C(O)c1cccc(-c2ccc(-c3cn(C(=O)N4CCCCC4Cc4ccccc4)nn3)cc2)c1` (racemic), the inhibition [1] was < 50%, the inhibition [2] was < 50% and the inhibition [3] was < 50%. For the same compound, the inhibition [4] was 50%.
